Data as given in ChEMBL document CHEMBL4699574, “Discovery of Ketone-Based Covalent Inhibitors of Coronavirus 3CL Proteases for the Potential Therapeutic Treatment of COVID-19” (J Med Chem, 2020).

Legend:
[1] = Reversible inhibition of SARS coronavirus Urbani 3CL protease(9985 to 10902) using TAMRA-SITSAVLQSGFRKMK(DABCYL)-OH as substrate measured for 10 mins by FRET assay
Summary of the method: (§1)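 SARS CoV-1 3CLpro FRET assay; each value calculated from at least eight data points, with at least two independent determinations.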

[2] = system: SARS-CoV; test: Antiviral activity against SARS COV-1 infected in monkey vero 76 cells assessed as reduction in virus-induced cytopathic effect measured after 66 hrs by neutral red method or cell titer glo-based luminescence assay; assay type: functional, organism-based; conditions: Severe acute respiratory syndrome-related coronavirus
[3] = Irreversible inhibition of SARS coronavirus Urbani 3CL protease (9985 to 10902) using TAMRA-SITSAVLQSGFRKMK(DABCYL)-OH as substrate measured for 10 mins by FRET assay; summary of the method: as §1
[4] = system: SARS coronavirus Urbani; test: Irreversible inhibition of SARS coronavirus Urbani 3CL protease (9985 to 10902) at 1 uM using TAMRA-SITSAVLQSGFRKMK(DABCYL)-OH as substrate measured for 10 mins by FRET assay relative to control
[5] = system: SARS coronavirus Urbani; test: Irreversible inhibition of SARS coronavirus Urbani 3CL protease (9985 to 10902) assessed as first order inhibition rate constant (Kobs/I ratio) using TAMRA-SITSAVLQSGFRKMK(DABCYL)-OH as substrate measured for 10 mins by FRET assay
Summary of the method: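 SARS CoV-1 3CL protease activity was monitored by a FRET read-out. Irreversible, time-dependent inactivation was expressed as kobs/I. Each value was calculated from at least eight data points, with at least two independent determinations.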

[6] = Permeability of compound in human Caco-2 cells; assay type: ADME, cell-based
[7] = Metabolic stability in human plasma assessed as half-life at 1 uM incubated for 60 mins by LC/MS analysis; assay type: ADME, cell-free
[8] = Glutathione reactivity in pH 7.8 Tris buffer assessed as half-life at 1 uM measured after 30 mins by LC/MS analysis; assay type: ADME
[9] = Solubility of the compound in vehicle formulations; assay type: physicochemical

Structure (SMILES)	IC50 [1]	EC50 [2]	IC50 [3]	other results
COCC(=O)[C@H](C[C@@H]1CCNC1=O)NC(=O)[C@H](CC(C)C)NC(=O)c1cc2ccccc2[nH]1	131 nM	45000 nM		
COCC(=O)[C@H](C[C@@H]1CCNC1=O)NC(=O)[C@H](CC(C)(C)C)NC(=O)[C@H]1CCCO1	1080 nM	> 100000 nM		
COCC(=O)[C@H](C[C@@H]1CCNC1=O)NC(=O)[C@H](CC(C)(C)C)NC(=O)c1cc2c(OC)cccc2[nH]1	35 nM	32000 nM		
COc1cccc2[nH]c(C(=O)N[C@@H](CC(C)C)C(=O)N[C@@H](C[C@@H]3CCNC3=O)C(=O)COC(=O)c3ccccc3C#N)cc12			17 nM	
CC(C)C[C@H](NC(=O)OC(C)(C)C)C(=O)N[C@@H](C[C@@H]1CCNC1=O)C(=O)COC(=O)c1c(Cl)cccc1Cl				inhibition [4]: 24%
COc1cccc2[nH]c(C(=O)N[C@@H](CC(C)C)C(=O)N[C@@H](C[C@@H]3CCNC3=O)C(=O)COC(=O)c3ccc(F)cc3)cc12			82 nM	
COc1cccc2[nH]c(C(=O)N[C@@H](CC(C)C)C(=O)N[C@@H](C[C@@H]3CCNC3=O)C(=O)COC(=O)c3ccccc3)cc12			86 nM	
CC(C)(C)C[C@H](NC(=O)c1cc2ccccc2[nH]1)C(=O)N[C@@H](C[C@@H]1CCNC1=O)C(=O)CO	20 nM	17000 nM		
COCC(=O)[C@H](C[C@@H]1CCNC1=O)NC(=O)[C@H](CC(C)C)NC(=O)c1cc2c(OC)cccc2[nH]1	53 nM	31000 nM		
COc1cccc2[nH]c(C(=O)N[C@@H](CC(C)C)C(=O)N[C@@H](C[C@@H]3CCNC3=O)C(=O)COC(=O)C(C)(C)C)cc12			230 nM	
COc1cccc2[nH]c(C(=O)N[C@@H](CC(C)C)C(=O)N[C@@H](C[C@@H]3CCNC3=O)C(=O)COC(=O)c3ccc(Cl)cc3O)cc12				K [5]: 11500 M⁻¹ s⁻¹
COc1cccc2[nH]c(C(=O)N(C)[C@@H](CC(C)C)C(=O)N[C@@H](C[C@@H]3CCNC3=O)C(=O)CO)cc12	83 nM	19000 nM		permeability [6]: Impermeable
COc1cccc2[nH]c(C(=O)N[C@@H](Cc3ccccc3)C(=O)N[C@@H](C[C@@H]3CCNC3=O)C(=O)CO)cc12	103 nM	47000 nM		permeability [6]: Impermeable
CC(=O)N[C@@H](CC(C)C)C(=O)N[C@@H](C[C@@H]1CCNC1=O)C(=O)COC(=O)c1c(Cl)cccc1Cl			1030 nM	
COc1ccc(C(=O)OCC(=O)[C@H](C[C@@H]2CCNC2=O)NC(=O)[C@H](CC(C)C)NC(=O)c2cc3c(OC)cccc3[nH]2)cc1			79 nM	
CC(C)C[C@H](NC(=O)c1nc2ccccc2[nH]1)C(=O)N[C@@H](C[C@@H]1CCNC1=O)C(=O)COC(=O)c1c(Cl)cccc1Cl				K [5]: 30300 M⁻¹ s⁻¹
CC(C)C[C@H](NC(=O)c1cc2ccccc2[nH]1)C(=O)N[C@@H](C[C@@H]1CCNC1=O)C(=O)CO	38 nM	20000 nM		
CC(C)(C)C[C@H](NC(=O)[C@H]1CCCO1)C(=O)N[C@@H](C[C@@H]1CCNC1=O)C(=O)CO	91 nM	33000 nM		

Structure (SMILES)	IC50 [1]	EC50 [2]	IC50 [3]	other results
COc1cccc2[nH]c(C(=O)N[C@@H](CC(C)C)C(=O)N[C@@H](C[C@@H]3CCNC3=O)C(=O)COC(C)=O)cc12			220 nM	
COc1cccc2[nH]c(C(=O)N[C@@H](CC(C)C)C(=O)N[C@@H](C[C@@H]3CCNC3=O)C(=O)CCl)cc12				K [5]: 283000 M⁻¹ s⁻¹
CCOCC(=O)[C@H](C[C@@H]1CCNC1=O)NC(=O)[C@H](CC(C)(C)C)NC(=O)c1cc2ccccc2[nH]1	112 nM	20000 nM		
COCC(=O)[C@H](C[C@@H]1CCNC1=O)NC(=O)[C@H](CC(C)(C)C)NC(=O)c1cc2ccccc2[nH]1	105 nM	46000 nM		
COc1cccc2[nH]c(C(=O)N[C@@H](CC(C)C)C(=O)N[C@@H](C[C@@H]3CCNC3=O)C(=O)COC(=O)c3ccc(C#N)cc3F)cc12				K [5]: 13300 M⁻¹ s⁻¹
COc1cccc2[nH]c(C(=O)N[C@@H](CC(C)(C)C)C(=O)N[C@@H](C[C@@H]3CCNC3=O)C(=O)CO)cc12	7 nM	10000 nM		permeability [6]: Impermeable
COc1cccc2[nH]c(C(=O)N[C@@H](CC(C)C)C(=O)N[C@@H](C[C@@H]3CCNC3=O)C(=O)COC(=O)c3ccc(C)cc3)cc12			87 nM	
COc1cccc(OC)c1C(=O)OCC(=O)[C@H](C[C@@H]1CCNC1=O)NC(=O)[C@H](CC(C)C)NC(=O)c1cc2c(OC)cccc2[nH]1			205 nM	
COc1cccc2[nH]c(C(=O)N[C@@H](CC(C)C)C(=O)N[C@@H](C[C@@H]3CCNC3=O)C(=O)COC(=O)c3ccc(C#N)cc3)cc12			53 nM	
CCCC[C@H](NC(=O)c1cc2c(OC)cccc2[nH]1)C(=O)N[C@@H](C[C@@H]1CCNC1=O)C(=O)CO	20 nM	10000 nM		permeability [6]: Impermeable
COc1cccc2[nH]c(C(=O)N[C@@H](CC(C)C)C(=O)N[C@@H](C[C@@H]3CCNC3=O)C(=O)COC(=O)c3c(C)cccc3C)cc12			74 nM	
CC(C)C[C@H](NC(=O)[C@H]1CCCO1)C(=O)N[C@@H](C[C@@H]1CCNC1=O)C(=O)COC(=O)c1c(Cl)cccc1Cl				K [5]: 5830 M⁻¹ s⁻¹
COc1cccc2[nH]c(C(=O)N[C@@H](CC(C)C)C(=O)N[C@@H](C[C@@H]3CCNC3=O)C(=O)COC(=O)C3CC3)cc12			182 nM	
COc1cccc2[nH]c(C(=O)N[C@@H](CC3CCCCC3)C(=O)N[C@@H](C[C@@H]3CCNC3=O)C(=O)CO)cc12	44 nM	14000 nM		permeability [6]: Impermeable
COc1cccc2[nH]c(C(=O)N[C@@H](CC(C)C)C(=O)N[C@@H](C[C@@H]3CCNC3=O)C(=O)COC(=O)c3ccc(Cl)cc3)cc12			97 nM	
COc1cccc2[nH]c(C(=O)N[C@@H](CC(C)C)C(=O)N[C@@H](C[C@@H]3CCNC3=O)C(=O)COC(=O)c3c(Cl)cccc3Cl)cc12		290 nM		half-life at 1 µM [7]: > 4 h; half-life at 1 µM [8]: > 1 h; K [5]: 63000 M⁻¹ s⁻¹; solubility [9]: Insoluble
COc1cccc2[nH]c(C(=O)N[C@@H](CC(C)C)C(=O)N[C@@H](C[C@@H]3CCNC3=O)C(=O)COC(=O)c3c(F)cccc3F)cc12				K [5]: 12800 M⁻¹ s⁻¹
COc1cccc2[nH]c(C(=O)N[C@@H](CCC(C)C)C(=O)N[C@@H](C[C@@H]3CCNC3=O)C(=O)CO)cc12	34 nM	33000 nM		permeability [6]: Impermeable
